Reference: PubChem BioAssay
A number with no mark means an inactive call. Inconclusive results are not listed. Activity calls are given as the source filed them.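 The calls were made as follows, unless noted: active = RAM network inhibition above 8.4% in each of two replicates, 3 SD over the compound average; inconclusive = above 8.4% inhibition in only one replicate; inactive = 8.4% inhibition or less in each replicate.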

How the values were obtained:
[1] = OD615 S. cerevisiae growth inhibition, permissive medium, pilot counter-assay, permissive growth control for S. cerevisiae lifespan shortening project (AID 705;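 active = growth inhibition above 25% in both replicates, a cutoff set 3 SD above the mean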); conditions: OD615, 24 h, at 10 µM, stronger effect = higher value
Outline: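 System: Engineered DeaD yeast | Buffer or medium: SC raffinose/galactose permissive medium | Incubation: Cells pre-grown 4 h, then 24 h compound exposure, 30 °C humidified | Measured by: Absorbance (optical density) at 615 nm | Read-out: Reduction in yeast growth (OD615)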

[2] = Restrictive medium S. cerevisiae growth inhibition, OD615, pilot screen of yeast lifespan reduction project, restrictive growth control (AID 706;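 active = growth inhibition above a set limit, 3 SD over mean compound inhibition, in both replicates, cut at about 43% in these data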;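 also: modified DeaD lifespan yeast strain shifted to restrictive glucose medium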); conditions: OD615, 48 h, at 10 µM, stronger effect = higher value
Outline: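 Material: modified S. cerevisiae; Medium: glucose-based CSMM-D restrictive medium; Compound dosing: one concentration, 10 µM final, 0.25% DMSO; Incubation: 48 h compound exposure at 30 °C; Measured by: OD615.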

[3] = viability gain of MRP-1-high H69AR cells under doxorubicin, pilot screen, MRP-1 activator project, CellTiter-Glo, duplicate (AID 807;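 active = viability increase at or above a cutoff of the median across tested compounds plus 3 SD, cut at about 8.5% in these data, passing the limit was not always enough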;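 also: compound pretreatment 18-22 h then 72 h combined with doxorubicin; 0% = doxorubicin alone and 100% = vehicle without doxorubicin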); conditions: H69AR viability with doxorubicin, CellTiter-Glo luminescence; at 10 µM; stronger effect = higher value
[4] = growth suppression of PTEN-deleted HCT116, pilot screen, cell-based, HCT116 clonal line, CellTiter-Glo (AID 824;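 active = viability at or below 27.92% in each of two runs, the all-compound median minus 4 SD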;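 also: 0% = 20 µM Hyamine control and 100% = vehicle cell control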); conditions: 60 h, at 10 µM, stronger effect = lower value
[5] = inhibitors of the yeast RAM network, pilot screen, dse1pr::URA3 reporter, 5-FOA selection (AID 869;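 active = inhibition over a set limit, the all-compound mean plus 3 SD, in both replicate runs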;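 also: 0% = DMSO wells with no growth and 100% = 10 µM 1-NA-PP1 with full growth; RAM network block rescues cells from 5-FOA so hits raise OD615 growth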); conditions: S. cerevisiae dse1pr::URA3 5-FOA growth, OD615, 2 d; at 10 µM; stronger effect = higher value; strain carries analog-sensitive mutant Cbk1 kinase
[6] = RAM signaling pathway blockade in yeast – S. cerevisiae, Pdr1DBD-CYC8 efflux-inhibited sensitized strain, primary screen (AID 1298);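 also: 0% = DMSO untreated cells without growth and 100% = 10 µM 1-NA-PP1 full growth; higher means more yeast growth rescued from 5-FOA killing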; conditions: S. cerevisiae cbk1-as DSE1-URA3 strain, 5-FOA growth OD615, 2 d; at 50 µM; stronger effect = higher value

Row | SMILES | growth inhibition [1] | growth inhibition [2] | viability increase [3] | viability [4] | inhibition [5] | RAM network inhibition [6]
1 | Cc1noc(C)c1CSc1nnc(-c2cc(Cl)ccc2Cl)n1N | 8.57% | 8.54% | -2.82% | 95% | 1.9% | 2.06%
2 | CCN1C=C(C(=O)OC)C(c2cccc(C)c2)C(C(=O)OC)=C1 | -1.2% | -11.5% | -3.43% | 86% | 3.02% | 4.35%
3 | COC(=O)C1=C(C)NC2=C(C(=O)CC(c3cccs3)C2)C1c1ccsc1 (stereo not given) | -7.01% | 2.53% | -6.75% | 40.1% | 1.25% | 4.86%
4 | COc1ccccc1-n1c(SCC(=O)Nc2nnc(C)s2)nc2c(c1=O)SCC2 | -5.29% | 3.71% | -3.7% | 80.6% | 0.81% | 3.59%
5 | Cc1cc(NS(=O)(=O)c2ccccc2)cc(Cl)c1O | -22.9% | 2.72% | -2.8% | 86.2% | 1.4% | 2.58%
6 | CCCn1c(C(C)NC(=O)c2ccccc2)nc2ccccc21 (stereo not given) | -8.46% | -6.87% | -2.18% | 97.6% | 2.92% | 5.38%
7 | CN(CC1CCCO1)S(=O)(=O)c1ccc(C(=O)Nc2nc3cc4c(cc3s2)OCO4)cc1 (stereo not given) | -9.44% | -15.3% | -4.33% | 35.8% | 2.66% | 4.04%
8 | CCc1cc(=O)oc2cc(OCC(=O)OC)c(Cl)cc12 | -4.85% | 1.34% | -2.39% | 101% | 0.695% | 4.51%
9 | CCOC(=O)C1CCN(C(=O)c2cn(C)c(=O)c3cc(OC)c(OC)cc23)CC1 | -3.38% | -10.2% | -4.21% | 98% | 1% | 3.95%
10 | CCOC(=O)N1CCN(C(=O)C(CC(C)C)NC(=O)C2CCCCC2)CC1 (stereo not given) | -11.7% | -4.5% | -2.13% | 101% | 0.455% | 1.59%
11 | CCn1nc(C(=O)NC2=NCCS2)c2ccccc2c1=O | 9.05% | -1.14% | -2.76% | 104% | 1.19% | 3.32%
12 | O=C(NCc1cccc(F)c1)c1noc2c1CCCC2 | -12.1% | -19.5% | -4.68% | 32.7% | 0.33% | 3.14%
13 | O=C(c1ccc(CN2CCOCC2)cc1)N1CCC(Cc2ccccc2)CC1 | -5.94% | -3.29% | -0.71% | 93.1% | 1.29% | 9.1%
14 | Cn1cnnc1SCC(=O)c1ccco1 | -5.92% | -3.4% | -1.08% | 106% | 0.79% | 3.27%
15 | CC(Oc1ccc(Cl)cc1Cl)C(=O)NCc1ccncc1 (stereo not given) | -10.3% | -7.06% | -4.17% | 89.1% | 1.26% | 1.89%
16 | COc1ccc(NC(=O)c2oc3ccccc3c2C)c(OC)c1 | -7.12% | -1.27% | -3.83% | 96.1% | 0.97% | 7.99%
17 | c1ccc(-c2noc(-c3cccnc3)n2)cc1 | 5.9% | 2.4% | -3.8% | 95.2% | -0.04% | 3.95%
18 | COc1cc2c(cc1NC(=O)c1ccco1)CCCC2 | 3.87% | -4.68% | -6.9% | 81.1% | 2.06% | 2.56%
19 | O=C(Oc1c(Cl)cc(Cl)c2cccnc12)N1CCCCC1 | -11.5% | -7.42% | -3.65% | 77.5% | 0.535% | -1.03%
20 | CCOC(=O)COc1cccc2c(=O)n(CC(=O)NCc3ccc4c(c3)OCO4)ccc12 | -18.3% | -15.8% | -5.67% | 27.3% (active) | 3.72% | 6.61%

Row | SMILES | growth inhibition [1] | growth inhibition [2] | viability increase [3] | viability [4] | inhibition [5] | RAM network inhibition [6]
21 | Cc1csc(NC(=O)NC2(C(F)(F)F)Oc3ccccc3O2)n1 | -6.66% | 0.47% | -6.08% | 84.3% | 0.995% | 5.12%
22 | Cc1c(-c2ccco2)[n+](=O)c2c(n1[O-])CCCCC2 | -4.97% | -4.29% | -1.32% | 105% | 1.32% | 8.4%
23 | CC(C)Cn1c(SCC#N)nc2ccccc2c1=O | -0.35% | -14.3% | -1.74% | 88% | 1.18% | 5.88%
24 | CN(C)c1ccc(NC(=S)c2ccccn2)cc1 | 4.71% | -11.2% | -8.3% | 47.2% | 1.82% | 3.01%
25 | CCOC(=O)N1CCN(C(=O)CN(c2cccc(C(F)(F)F)c2)S(C)(=O)=O)CC1 | -9.57% | -1.87% | -4.09% | 88.9% | 0.905% | 4.83%
26 | CCOCCCNC(=O)C(c1ccc(Cl)cc1)N1CCC2(CC1)OCCO2 (stereo not given) | -11.4% | -20.9% | -1.08% | 98% | 1.17% | 1.59%
27 | CCCCNc1ncnc2c1cnn2-c1ccccc1 | -4.09% | -11.2% | -6.48% | 32.4% | 1.83% | -0.15%
28 | CC(Oc1ccc(Cl)cc1)C(=O)Nc1nccs1 (stereo not given) | -5.8% | -5.78% | -1.86% | 87% | 1.31% | 2.7%
29 | CC1(C)CC(=O)C=C(Nc2cc(-c3ccccc3)[nH]n2)C1 | -9.89% | 3.12% | -6.97% | 93.4% | -0.355% | 2.78%
30 | O=C(c1ccco1)c1n[nH]nc1-c1ccccc1 | -19.6% | -5.81% | -3.17% | 102% | 1.16% | 1.94%
31 | COc1ccccc1C(=O)Nc1ccc2c(c1)OCO2 | 4.22% | -12.9% | -3.95% | 89.2% | 2.47% | -1.49%
32 | Cc1oc(-c2ccc(Cl)cc2)nc1CN1CCC(C(=O)N2CCc3ccccc3C2)CC1 | -4.91% | -16.6% | -8.22% | 11.8% (active) | 0.05% | 8.38%
33 | CCNC(=O)CN(C1CCCCC1)S(=O)(=O)c1ccc(F)cc1 | -8.23% | -2.66% | -2.01% | 91% | 3.43% | -0.15%
34 | CCN(CC)CCN1C(=O)C(=O)/C(=C(/O)c2ccc(C)cc2)C1c1ccncc1 (stereo not given) | 2.04% | -2.02% | 0.64% | 97.9% | 0.635% | 5.38%
35 | O=S(=O)(NCCc1csc(-c2cccnc2)n1)c1ccc2c(c1)OCCO2 | -5.61% | 8.38% | -0.72% | 95.5% | 1.71% | -0.63%
36 | CCc1c(C)sc(NC(=O)C2CCCCC2C(=O)O)c1C(N)=O (stereo not given) | 15.1% | 25.8% | -4% | 101% | 1.77% | 9.48%
37 | CC(=O)c1c(C(C)=O)c(C)n(-c2nc(-c3ccccc3)c(C)s2)c1C | 0.235% | -11% | -2.37% | 91.4% | 1.21% | 4.01%
38 | CCN(CC)S(=O)(=O)c1ccc2oc(C(=O)NCc3ccc(F)cc3)c(C)c2c1 | -10.9% | 12.4% | -6.59% | 60.6% | 1.37% | 7.7%
39 | C/C(CC(O)c1ccc2ccccc2n1)=N/O (stereo not given) | 1.34% | 1.94% | -0.7% | 103% | 0.445% | 1.08%
40 | C=CCC1(O)C(=O)N2C(=C1C(=O)N1CCOCC1)c1ccccc1CC2(C)C (stereo not given) | 5.07% | -8.41% | -2.47% | 99.4% | 0.41% | 2.11%
